Measurements from ChEMBL document CHEMBL1926569, “Novel (E)-1-(4-methyl-2-(alkylamino)thiazol-5-yl)-3-arylprop-2-en-1-ones as potent antimicrobial agents” (2011).
In brackets after ≈: the same amount, converted by molar mass.

Legend:
Aspergillus ochraceus [1] = test: Antifungal activity against Aspergillus ochraceus ATCC 12066 after 72 hrs by serial dilution technique; format: functional; conditions: ATCC 12066, 72 h
Summary of the method: (§1)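 Modified microdilution in 96-well plates. Fungi were kept on malt agar at 4 °C. Spores were washed off in sterile 0.85% saline with 0.1% Tween 80. Compounds were dissolved at 1 mg/ml in 5% DMSO with 0.1% Tween 80 and added to malt broth with inoculum. Plates were shaken at 160 rpm for 72 h at 28 °C. Duplicate, repeated three times.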

Enterococcus faecalis [2] = test: Antibacterial activity against Enterococcus faecalis isolated from human incubated for 24 hrs followed by serial sub-cultivation for 24 hrs by microdilution; format: functional
Summary of the method: (§2)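 MBC: after the 24 h LB broth microdilution (1.0 × 10⁴ CFU per well, 160 rpm), wells were serially sub-cultured into fresh broth plates and incubated a further 24 h. MBC is the lowest concentration with no visible growth, taken as 99.5% killing of the original inoculum. Duplicate, repeated three times.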

Talaromyces funiculosus [3] = test: Antifungal activity against Penicillium funiculosum ATCC 36839 incubated for 72 hrs followed by serial sub-cultivation for 72 hrs by serial dilution technique; format: functional; conditions: ATCC 36839, 72 h
Summary of the method: (§3)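 MFC: material from 72 h malt broth microdilution wells was serially sub-cultured into fresh broth plates and incubated a further 72 h at 28 °C. Fungicidal concentration is taken from growth after sub-culture. Duplicate, repeated three times.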

Candida albicans [4] = test: Ratio of bifonazole to compound for Candida albicans isolated from human; format: functional
Penicillium ochrochloron [5] = test: Antifungal activity against Penicillium ochrochloron ATCC 9112 incubated for 72 hrs followed by serial sub-cultivation for 72 hrs by serial dilution technique; format: functional; conditions: ATCC 9112, 72 h; summary of the method: as §3
Pseudomonas aeruginosa [6] = test: Ratio of ampicillin MIC to compound MIC for Pseudomonas aeruginosa ATCC 27853; format: functional
Aspergillus ochraceus [7] = test: Antifungal activity against Aspergillus ochraceus after 72 hrs by serial dilution technique
Aspergillus flavus [8] = test: Antifungal activity against Aspergillus flavus ATCC 9643 after 72 hrs by serial dilution technique; format: functional; conditions: ATCC 9643, 72 h; summary of the method: as §1
Trichoderma viride [9] = test: Ratio of bifonazole to compound for Trichoderma viride IAM 5061; format: functional
Penicillium ochrochloron [10] = test: Ratio of ketoconazole to compound for Penicillium ochrochloron ATCC 9112; format: functional
Penicillium ochrochloron [11] = test: Antifungal activity against Penicillium ochrochloron ATCC 9112 after 72 hrs by serial dilution technique; format: functional; conditions: ATCC 9112, 72 h; summary of the method: as §1
Salmonella typhimurium [12] = test: Antibacterial activity against Salmonella Typhimurium ATCC 13311 after 24 hrs by microdilution method; format: functional, Salmonella enterica subsp. enterica serovar Typhimurium; conditions: Salmonella enterica, ATCC 13311, 24 h
Summary of the method: (§4)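 Broth microdilution in 96-well plates. Bacterial suspensions were adjusted in sterile saline to 1.0 × 10⁵ CFU/ml, prepared daily and kept at 4 °C. Compound was added to LB broth with 1.0 × 10⁴ CFU per well and shaken at 160 rpm for 24 h at […] (so in the source). MIC is the lowest concentration with no visible growth under a binocular microscope. OD655 was also read. Duplicate, repeated three times.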

Trichoderma viride [13] = test: Antifungal activity against Trichoderma viride IAM 5061 after 72 hrs by serial dilution technique; format: functional; conditions: IAM 5061, 72 h; summary of the method: as §1
Enterococcus faecalis [14] = test: Antibacterial activity against Enterococcus faecalis isolated from human after 24 hrs by microdilution method; format: functional; summary of the method: as §4
Aspergillus ochraceus [15] = test: Ratio of bifonazole to compound for Aspergillus ochraceus ATCC 12066; format: functional
Aspergillus niger [16] = test: Antifungal activity against Aspergillus niger ATCC 6275 after 72 hrs by serial dilution technique; format: functional; conditions: ATCC 6275, 72 h; summary of the method: as §1
Micrococcus flavus [17] = test: Antibacterial activity against Micrococcus flavus ATCC 10240 incubated for 24 hrs followed by serial sub-cultivation for 24 hrs by microdilution; format: functional; conditions: ATCC 10240, 24 h; summary of the method: as §2
Bacillus cereus [18] = test: Antibacterial activity against clinical isolate of Bacillus cereus after 24 hrs by microdilution method; format: functional; summary of the method: as §4
Staphylococcus aureus [19] = test: Antibacterial activity against Staphylococcus aureus ATCC 6538 after 24 hrs by microdilution method; format: functional; conditions: ATCC 6538, 24 h; summary of the method: as §4
Micrococcus flavus [20] = test: Antibacterial activity against Micrococcus flavus ATCC 10240 after 24 hrs by microdilution method; format: functional; conditions: ATCC 10240, 24 h; summary of the method: as §4
Penicillium ochrochloron [21] = test: Ratio of bifonazole to compound for Penicillium ochrochloron ATCC 9112; format: functional
Trichoderma viride [22] = test: Antifungal activity against Trichoderma viride IAM 5061 incubated for 72 hrs followed by serial sub-cultivation for 72 hrs by serial dilution technique; format: functional; conditions: IAM 5061, 72 h; summary of the method: as §3
Talaromyces funiculosus [23] = test: Antifungal activity against Penicillium funiculosum ATCC 36839 after 72 hrs by serial dilution technique; format: functional; conditions: ATCC 36839, 72 h; summary of the method: as §1
Aspergillus fumigatus [24] = test: Antifungal activity against Aspergillus fumigatus isolated from human incubated for 72 hrs followed by serial sub-cultivation for 72 hrs by serial dilution technique; format: functional; summary of the method: as §3
Pseudomonas aeruginosa [25] = test: Antibacterial activity against Pseudomonas aeruginosa ATCC 27853 incubated for 24 hrs followed by serial sub-cultivation for 24 hrs by microdilution; format: functional; conditions: ATCC 27853, 24 h; summary of the method: as §2
Aspergillus flavus [26] = test: Antifungal activity against Aspergillus flavus ATCC 9643 incubated for 72 hrs followed by serial sub-cultivation for 72 hrs by serial dilution technique; format: functional; conditions: ATCC 9643, 72 h; summary of the method: as §3
Pseudomonas aeruginosa [27] = test: Antibacterial activity against Pseudomonas aeruginosa ATCC 27853 after 24 hrs by microdilution method; format: functional; conditions: ATCC 27853, 24 h; summary of the method: as §4
Aspergillus fumigatus [28] = test: Ratio of ketoconazole to compound for Aspergillus fumigatus isolated from human; format: functional
Candida albicans [29] = test: Antifungal activity against Candida albicans isolated from human incubated for 72 hrs followed by serial sub-cultivation for 72 hrs by serial dilution technique; format: functional; summary of the method: as §3
Aspergillus ochraceus [30] = test: Ratio of ketoconazole to compound for Aspergillus ochraceus ATCC 12066; format: functional
Aspergillus ochraceus [31] = test: Antifungal activity against Aspergillus ochraceus ATCC 12066 incubated for 72 hrs followed by serial sub-cultivation for 72 hrs by serial dilution technique; format: functional; conditions: ATCC 12066, 72 h; summary of the method: as §3
Escherichia coli [32] = test: Antibacterial activity against Escherichia coli ATCC 35210 incubated for 24 hrs followed by serial sub-cultivation for 24 hrs by microdilution; format: functional; conditions: ATCC 35210, 24 h; summary of the method: as §2
Listeria monocytogenes [33] = test: Antibacterial activity against Listeria monocytogenes NCTC 7973 after 24 hrs by microdilution method; format: functional; conditions: NCTC 7973, 24 h; summary of the method: as §4
Talaromyces funiculosus [34] = test: Ratio of bifonazole to compound for Penicillium funiculosum ATCC 36839; format: functional
Listeria monocytogenes [35] = test: Antibacterial activity against Listeria monocytogenes NCTC 7973 incubated for 24 hrs followed by serial sub-cultivation for 24 hrs by microdilution; format: functional; conditions: NCTC 7973, 24 h; summary of the method: as §2
Bacillus cereus [36] = test: Antibacterial activity against clinical isolate of Bacillus cereus incubated for 24 hrs followed by serial sub-cultivation for 24 hrs by microdilution; format: functional; summary of the method: as §2
Staphylococcus aureus [37] = test: Antibacterial activity against Staphylococcus aureus ATCC 6538 incubated for 24 hrs followed by serial sub-cultivation for 24 hrs by microdilution method; format: functional; conditions: ATCC 6538, 24 h; summary of the method: as §2
Salmonella typhimurium [38] = test: Antibacterial activity against Salmonella Typhimurium ATCC 13311 incubated for 24 hrs followed by serial sub-cultivation for 24 hrs by microdilution; format: functional, Salmonella enterica subsp. enterica serovar Typhimurium; conditions: Salmonella enterica, ATCC 13311, 24 h; summary of the method: as §2
Candida albicans [39] = test: Antifungal activity against Candida albicans isolated from human after 72 hrs by serial dilution technique; format: functional; summary of the method: as §1
Aspergillus niger [40] = test: Ratio of bifonazole to compound for Aspergillus niger ATCC 6275; format: functional
Escherichia coli [41] = test: Antibacterial activity against Escherichia coli ATCC 35210 after 24 hrs by microdilution method; format: functional; conditions: ATCC 35210, 24 h; summary of the method: as §4
Aspergillus niger [42] = test: Antifungal activity against Aspergillus niger ATCC 6275 incubated for 72 hrs followed by serial sub-cultivation for 72 hrs by serial dilution technique; format: functional; conditions: ATCC 6275, 72 h; summary of the method: as §3
Candida albicans [43] = test: Ratio of ketoconazole to compound for Candida albicans isolated from human; format: functional

MIC (Aspergillus ochraceus [1]): 36.2 µM (≈ 10 µg/mL) | MIC (Aspergillus ochraceus [7]): 36.2 µM (≈ 10 µg/mL) | MIC (Aspergillus flavus [8]): 36.2 µM (≈ 10 µg/mL) | MIC (Penicillium ochrochloron [11]): 36.2 µM (≈ 10 µg/mL) | MIC (Salmonella typhimurium [12]): 72.5 µM (≈ 20 µg/mL) | MIC (Trichoderma viride [13]): 36.2 µM (≈ 10 µg/mL) | MIC (Enterococcus faecalis [14]): 54.3 µM (≈ 15 µg/mL) | MIC (Aspergillus niger [16]): 54.3 µM (≈ 15 µg/mL) | MIC (Bacillus cereus [18]): 72.5 µM (≈ 20 µg/mL) | MIC (Staphylococcus aureus [19]): 72.5 µM (≈ 20 µg/mL) | MIC (Micrococcus flavus [20]): 18.1 µM (≈ 5 µg/mL) | MIC (Talaromyces funiculosus [23]): 36.2 µM (≈ 10 µg/mL) | MIC (Pseudomonas aeruginosa [27]): 54.3 µM (≈ 15 µg/mL) | MIC (Listeria monocytogenes [33]): 90.6 µM (≈ 25 µg/mL) | MIC (Candida albicans [39]): 51.3 µM (≈ 14.2 µg/mL) | MIC (Escherichia coli [41]): 54.3 µM (≈ 15 µg/mL)
SMILES: CNc1nc(C)c(C(=O)/C=C/c2cccc(F)c2)s1
MBC (Enterococcus faecalis [2]): 72.5 µM (≈ 20 µg/mL) | MFC (Talaromyces funiculosus [3]): 72.5 µM (≈ 20 µg/mL) | Ratio (Candida albicans [4]): 10 | MFC (Penicillium ochrochloron [5]): 72.5 µM (≈ 20 µg/mL) | Ratio (Pseudomonas aeruginosa [6]): 10 | Ratio (Trichoderma viride [9]): 10 | Ratio (Penicillium ochrochloron [10]): 10 | Ratio (Aspergillus ochraceus [15]): 10 | MBC (Micrococcus flavus [17]): 72.5 µM (≈ 20 µg/mL) | Ratio (Penicillium ochrochloron [21]): 10 | MFC (Trichoderma viride [22]): 72.5 µM (≈ 20 µg/mL) | MFC (Aspergillus fumigatus [24]): 72.5 µM (≈ 20 µg/mL) | MBC (Pseudomonas aeruginosa [25]): 72.5 µM (≈ 20 µg/mL) | MFC (Aspergillus flavus [26]): 90.6 µM (≈ 25 µg/mL) | Ratio (Aspergillus fumigatus [28]): 10 | MFC (Candida albicans [29]): 72.5 µM (≈ 20 µg/mL) | Ratio (Aspergillus ochraceus [30]): 10 | MFC (Aspergillus ochraceus [31]): 72.5 µM (≈ 20 µg/mL) | MBC (Escherichia coli [32]): 72.5 µM (≈ 20 µg/mL) | Ratio (Talaromyces funiculosus [34]): 10 | MBC (Listeria monocytogenes [35]): 90.6 µM (≈ 25 µg/mL) | MBC (Bacillus cereus [36]): 90.6 µM (≈ 25 µg/mL) | MBC (Staphylococcus aureus [37]): 90.6 µM (≈ 25 µg/mL) | MBC (Salmonella typhimurium [38]): 90.6 µM (≈ 25 µg/mL) | Ratio (Aspergillus niger [40]): 10 | MFC (Aspergillus niger [42]): 72.5 µM (≈ 20 µg/mL) | Ratio (Candida albicans [43]): 10
